≈ marks a conversion by molar mass, not a printed value. Calls of active or inactive are those of the source.
Assays:
Candida albicans [1] = assay: Antimicrobial activity against Candida albicans BR-A2 grown as planktonic cell after 48 hrs by XTT reduction assay; format: functional
Procedure, shortened: (§1)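 Planktonic broth microdilution followed CLSI M27-A2, with caspofungin dissolved in water. After 48 h, XTT-menadione was added to the wells and plates were kept 1 h at 35°C in the dark. Plates were then centrifuged and supernatant A490 was read. MIC was the lowest concentration giving a 50% decrease in metabolic activity versus drug-free control. Paradoxical growth was defined as ≥20% of control activity above the MIC.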

Candida albicans [2] = assay: Antimicrobial activity against Candida albicans BR-A4 grown as planktonic cell after 48 hrs by XTT reduction assay; format: functional; procedure, shortened: as §1
Candida parapsilosis [3] = assay: Antimicrobial activity against Candida parapsilosis BR-A27 grown as planktonic cell after 48 hrs by XTT reduction assay; format: functional; details: Lodderomyces parapsilosis; procedure, shortened: as §1
Candida parapsilosis [4] = assay: Antimicrobial activity against Candida parapsilosis BR-A31 grown as planktonic cell after 48 hrs by XTT reduction assay; format: functional; details: Lodderomyces parapsilosis; procedure, shortened: as §1
Candida orthopsilosis [5] = assay: Antimicrobial activity against Candida orthopsilosis BR-A32 grown as planktonic cell after 48 hrs by XTT reduction assay; format: functional; details: Lodderomyces orthopsilosis; procedure, shortened: as §1
Candida orthopsilosis [6] = assay: Antimicrobial activity against Candida orthopsilosis BR-A33 grown as planktonic cell after 48 hrs by XTT reduction assay; format: functional; details: Lodderomyces orthopsilosis
Procedure, shortened: (§2)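 Planktonic cells were tested by CLSI M27-A2 broth microdilution with caspofungin in water, incubated 48 h. XTT-menadione was added to each well, plates were held 1 h at 35°C in the dark and centrifuged, and supernatant absorbance was read at 490 nm. MIC was defined as 50% decrease in metabolic activity versus drug-free control. PG was defined as ≥20% of control activity at concentrations above MIC.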

Candida orthopsilosis [7] = assay: Antimicrobial activity against Candida orthopsilosis BR-A36 grown as planktonic cell after 48 hrs by XTT reduction assay; format: functional; details: Lodderomyces orthopsilosis; procedure, shortened: as §2
Candida orthopsilosis [8] = assay: Antimicrobial activity against Candida orthopsilosis BR-A37 grown as planktonic cell after 48 hrs by XTT reduction assay; format: functional; details: Lodderomyces orthopsilosis; procedure, shortened: as §1
Candida orthopsilosis [9] = assay: Antimicrobial activity against Candida orthopsilosis BR-A39 grown as planktonic cell after 48 hrs by XTT reduction assay; format: functional; details: Lodderomyces orthopsilosis; procedure, shortened: as §1
Candida metapsilosis [10] = assay: Antimicrobial activity against Candida metapsilosis BR-A40 grown as planktonic cell assessed as paradoxical growth after 48 hrs by XTT reduction assay; format: functional, organism-based; procedure, shortened: as §2
Candida metapsilosis [11] = assay: Antimicrobial activity against Candida metapsilosis BR-A42 grown as planktonic cell after 48 hrs by XTT reduction assay; format: functional; details: Lodderomyces metapsilosis; procedure, shortened: as §2
Candida albicans [12] = assay: Antimicrobial activity against Candida albicans BR-A1 grown as planktonic cell assessed as paradoxical growth after 48 hrs by XTT reduction assay; format: functional, organism-based; procedure, shortened: as §2
Candida albicans [13] = assay: Antimicrobial activity against Candida albicans BR-A4 grown as planktonic cell assessed as paradoxical growth after 48 hrs by XTT reduction assay; format: functional, organism-based; procedure, shortened: as §2
Candida tropicalis [14] = assay: Antimicrobial activity against Candida tropicalis BR-A9 grown as planktonic cell assessed as concentration producing paradoxical growth after 48 hrs by XTT reduction assay; format: functional
Procedure, shortened: (§3)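 Planktonic broth microdilution followed CLSI M27-A2, with caspofungin dissolved in water. After 48 h, XTT-menadione was added to each well and plates were incubated 1 h at 35°C in the dark. Cells were pelleted by centrifugation and the supernatant was read at 490 nm. MIC was the lowest concentration giving a 50% drop in metabolic activity versus the drug-free control. PG was ≥20% of drug-free activity above the MIC.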

Candida tropicalis [15] = assay: Antimicrobial activity against Candida tropicalis BR-A18 grown as planktonic cell assessed as paradoxical growth after 48 hrs by XTT reduction assay; format: functional, organism-based; procedure, shortened: as §3
Candida tropicalis [16] = assay: Antimicrobial activity against Candida tropicalis BR-A24 grown as planktonic cell assessed as paradoxical growth after 48 hrs by XTT reduction assay; format: functional, organism-based; procedure, shortened: as §3
Candida parapsilosis [17] = assay: Antimicrobial activity against Candida parapsilosis BR-A25 grown as planktonic cell assessed as concentration producing paradoxical growth after 48 hrs by XTT reduction assay; format: functional; procedure, shortened: as §3
Candida parapsilosis [18] = assay: Antimicrobial activity against Candida parapsilosis BR-A30 grown as planktonic cell assessed as paradoxical growth after 48 hrs by XTT reduction assay; format: functional, organism-based; procedure, shortened: as §3
Candida albicans [19] = assay: Antimicrobial activity against Candida albicans BR-A7 grown as biofilm after 48 hrs by XTT reduction assay; format: functional
Procedure, shortened: (§4)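 Isolates were grown on Sabouraud agar (30°C, 24 h), then overnight in RPMI 1640 with MOPS, pH 7.0, at 35°C with shaking. Cells were washed and set to ~1 × 10^7 cells/ml, attached 1.5 h at 37°C, and grown 24 h. Biofilms were then exposed to caspofungin in 10 twofold dilutions (2–1,024 μg/ml) for 48 h at 35°C with shaking. Read-out was XTT-menadione, 1 h, 35°C, dark, A490, cell-free blank subtracted. MIC was the 50% drop in activity versus drug-free control. Tested in duplicate.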

Candida tropicalis [20] = assay: Antimicrobial activity against Candida tropicalis BR-A9 grown as biofilm after 48 hrs by XTT reduction assay; format: functional; procedure, shortened: as §4
Candida tropicalis [21] = assay: Antimicrobial activity against Candida tropicalis BR-A14 grown as biofilm after 48 hrs by XTT reduction assay; format: functional
Procedure, shortened: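 Clinical isolates were grown overnight (18 h, 35°C, 120 rpm) in RPMI 1640 with MOPS, pH 7.0, then washed and set to ~1 × 10^7 cells/ml. Cells attached for 1.5 h at 37°C, 75 rpm, then biofilms grew 24 h. Caspofungin was given as doubling dilutions of 2–1,024 μg/ml for 48 h at 35°C, 75 rpm. Read-out was XTT-menadione in PBS, 1 h at 35°C in the dark, A490, cell-free blank subtracted. MIC was a 50% drop in activity versus drug-free; PG was >50% of control above MIC. Run in duplicate.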

Candida parapsilosis [22] = assay: Antimicrobial activity against Candida parapsilosis BR-A28 grown as biofilm after 48 hrs by XTT reduction assay; format: functional; details: Lodderomyces parapsilosis; procedure, shortened: as §4
Candida orthopsilosis [23] = assay: Antimicrobial activity against Candida orthopsilosis BR-A36 grown as biofilm after 48 hrs by XTT reduction assay; format: functional; details: Lodderomyces orthopsilosis; procedure, shortened: as §4
Candida orthopsilosis [24] = assay: Antimicrobial activity against Candida orthopsilosis BR-A32 grown as biofilm assessed as concentration producing paradoxical growth after 48 hrs by XTT reduction assay; format: functional
Procedure, shortened: (§5)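 Sabouraud-grown cells were shaken overnight (18 h, 120 rpm, 35°C) in RPMI 1640 with MOPS at pH 7.0, then washed and set at ~1 × 10^7 cells/ml. Attachment lasted 1.5 h at 37°C, and growth ran 24 h before challenge. Caspofungin was added in RPMI at 2–1,024 μg/ml (10 doublings) for 48 h at 35°C with shaking. XTT-menadione was read at 490 nm after 1 h at 35°C in the dark, with blank wells subtracted. MIC was taken as 50% reduction versus drug-free wells, and PG as >50% of control above MIC. Assays were run in duplicate.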

Candida metapsilosis [25] = assay: Antimicrobial activity against Candida metapsilosis BR-A44 grown as biofilm assessed as concentration producing paradoxical growth after 48 hrs by XTT reduction assay; format: functional; procedure, shortened: as §5
Candida parapsilosis [26] = assay: Effect on morphology in Candida parapsilosis grown as planktonic cells assessed as inhibition of hyphae and pseudohyphae at 16 ug/ml after 48 hrs; format: functional, organism-based
Procedure, shortened: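 Cells were taken from caspofungin-containing and drug-free wells of the planktonic broth microdilution test after 48 h. They were examined by light microscopy at ×400.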

Candida parapsilosis [27] = assay: Effect on morphology in Candida parapsilosis grown as planktonic cells assessed as rounding and clumping at 16 ug/ml after 48 hrs; format: functional, organism-based
Procedure, shortened: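 Clinical isolates were tested by CLSI M27-A2 broth microdilution with caspofungin dissolved in sterile water. After 48 h incubation, cells were taken from drug-containing and drug-free control wells. They were examined by light microscopy at ×400 for hyphae or pseudohyphae, rounding or clumping, and enlarged globose cells.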

**Q.** With `CC[C@H](C)C[C@H](C)CCCCCCCCC(=O)N[C@H]1C[C@@H](O)[C@@H](NCCN)NC(=O)[C@@H]2[C@@H](O)CCN2C(=O)[C@H]([C@H](O)CCN)NC(=O)[C@H]([C@H](O)[C@@H](O)c2ccc(O)cc2)NC(=O)[C@@H]2C[C@@H](O)CN2C(=O)[C@H]([C@@H](C)O)NC1=O` [CASPOFUNGIN] as the compound, how does the MIC (Candida albicans [1]) read?
**A.** 0.5 µg/mL (≈ 0.457 µM)

**Q.** What about the MIC (Candida albicans [2]) of the same compound?
**A.** 0.5 µg/mL (≈ 0.457 µM)

**Q.** What about the MIC (Candida parapsilosis [3]) of the same compound?
**A.** 2 µg/mL (≈ 1.83 µM)

**Q.** What about the MIC (Candida parapsilosis [4]) of the same compound?
**A.** 2 µg/mL (≈ 1.83 µM)

**Q.** What about the MIC (Candida orthopsilosis [5]) of the same compound?
**A.** 2 µg/mL (≈ 1.83 µM)

**Q.** And the MIC (Candida orthopsilosis [6])?
**A.** 1 µg/mL (≈ 0.915 µM)

**Q.** And the MIC (Candida orthopsilosis [7])?
**A.** 1 µg/mL (≈ 0.915 µM)

**Q.** What about the MIC (Candida orthopsilosis [8]) of the same compound?
**A.** 2 µg/mL (≈ 1.83 µM)

**Q.** What about the MIC (Candida orthopsilosis [9]) of the same compound?
**A.** 2 µg/mL (≈ 1.83 µM)

**Q.** And the Activity (Candida metapsilosis [10])?
**A.** inactive

**Q.** What about the MIC (Candida metapsilosis [11]) of the same compound?
**A.** 1 µg/mL (≈ 0.915 µM)

**Q.** What about the Activity (Candida albicans [12]) of the same compound?
**A.** Active

**Q.** What about the Activity (Candida albicans [13]) of the same compound?
**A.** Active

**Q.** What about the Activity (Candida tropicalis [14]) of the same compound?
**A.** 8 µg/mL

**Q.** And the Activity (Candida tropicalis [15])?
**A.** Active

**Q.** What about the Activity (Candida tropicalis [16]) of the same compound?
**A.** Active

**Q.** What about the Activity (Candida parapsilosis [17]) of the same compound?
**A.** 32 µg/mL

**Q.** And the Activity (Candida parapsilosis [18])?
**A.** inactive

**Q.** And the MIC (Candida albicans [19])?
**A.** 2 µg/mL (≈ 1.83 µM)

**Q.** And the MIC (Candida tropicalis [20])?
**A.** 2 µg/mL (≈ 1.83 µM)

**Q.** What about the MIC (Candida tropicalis [21]) of the same compound?
**A.** 256 µg/mL (≈ 234 µM)

**Q.** What about the MIC (Candida parapsilosis [22]) of the same compound?
**A.** 2 µg/mL (≈ 1.83 µM)

**Q.** What about the MIC (Candida orthopsilosis [23]) of the same compound?
**A.** 2 µg/mL (≈ 1.83 µM)

**Q.** What about the Activity (Candida orthopsilosis [24]) of the same compound?
**A.** 32 µg/mL

**Q.** And the Activity (Candida metapsilosis [25])?
**A.** 16 µg/mL

**Q.** What about the Activity (Candida parapsilosis [26]) of the same compound?
**A.** Active

**Q.** What about the Activity (Candida parapsilosis [27]) of the same compound?
**A.** Active
